In the library only some 2.5% were active in any assay of this set; here they are far more common.
TRPC4 agonist: opens the mouse TRPC4 cation channel; 310,000 compounds, 0.49% hits; Q9QUQ5; B-score at 10 µM; HEK293 TRPC4beta/mu-opioid, Fluo4 calcium fluorescence; hits give high values;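 active = B-score above 5 SD of library B-scores, and initial fluorescence ratio not above library mean plus 5 SD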;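 also: positive B-score marks a calcium rise read as TRPC4 activation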
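Material: TRPC4beta and mu-opioid receptor HEK293 stable cells | Incubation: 45 min room-temperature Fluo4 loading, 110 s read | Detection: Kinetic Fluo4 calcium fluorescence | Measure: Integrated baseline-normalised fluorescence ratio, converted to per-well B score | Benchmarks: Low control buffer alone, high control maximal DAMGO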
Platelet DG rel: modulates dense granule release in human platelets | 300,000 compounds, 0.22% hits | human platelet-rich plasma, SFLLRN dense granule ATP release, luminescence | inhibition, %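 (compounds screened at 7.5 µM in platelet-rich plasma)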 | AID 1663;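 active = mean replicate score, as percent of positive control, at or above 50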
TRPC4 block: blocks the mouse TRPC4 cation channel | Q9QUQ5 | HEK293 TRPC4beta/mu-opioid, DAMGO-evoked Fluo4 calcium flux; hits give low values | B-score at 10 µM | 300,000 compounds, 0.39% hits;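 active = B-score over 3 SD under the library average, no early fluorescence shift, positive overall ratio signal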
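Signal: kinetic Fluo4 fluorescence imaging of calcium influx. Material: stable TRPC4beta/mu-opioid receptor HEK293 cells. Probe or stimulus: DAMGO in two steps, submaximal then maximal.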
TRPC6 inhibitor: blocks the mouse TRPC6 cation channel; Q61143; HEK293-TRPC6, membrane potential dye, ACh-evoked depolarization; hits give low values; B-score at 10 µM; 310,000 compounds, 1.1% hits; AID 2553;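 active = B-score under library mean minus 3 SD, initial fluorescence not abnormally high, positive integrated signal ratio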;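 also: B-score derived from integrated fluorescence ratio over the kinetic read; more negative B-score means stronger inhibition of depolarization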
TRPC4 potent: allosterically enhances the mouse TRPC4 cation channel. Q9QUQ5. AID 2227. HEK293 TRPC4beta/mu-opioid, DAMGO EC20, Fluo-4 Ca2+ flux; hits give high values. B-score at 10 µM. 310,000 compounds, 0.42% hits;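 active = B-score of calcium response area above 5 SD of library B-scores, with initial fluorescence ratio within 5 SD of library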
TRPC6 act: activators of mouse TRPC6 channel; Q61143; HEK293-TRPC6 membrane potential dye fluorescence; hits give high values; B-score at 10 µM; 310,000 compounds, 0.13% hits; AID 2550;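 active = B-score of the integrated fluorescence ratio above library mean plus 3 SD, and starting fluorescence ratio within library mean plus 5 SD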;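 also: higher score means more depolarization so channel activation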
Large screens that a line does not name were inactive.

CCCn1c(=N)n(CC(=O)c2ccc([N+](=O)[O-])cc2)c2ccccc21	none
CCOC(=O)C1CCN(C(c2ccccn2)c2c(C)[nH]c3ccccc23)CC1 (configuration not stated)	Platelet DG rel inconclusive, TRPC6 inhibitor -5.8
CNCCCOc1cccc(OC(C)C)c1	none
CCCC/C(O)=C1\C(=O)CC(C)(C)CC1=Nc1ccc(OC)cc1	TRPC4 potent 12
CN1c2ccc([N+](=O)[O-])cc2N(C)C1(C)c1ccccc1 (configuration not stated)	none
CCOc1ccc(C(C(=O)NCC2CCCO2)N(Cc2ccccc2)C(=O)c2snc(C(N)=O)c2N)cc1 (configuration not stated)	none
COc1ccc(/C=N/NC(=O)C2c3ccccc3Oc3ccccc32)c(OC)c1	none
O=C(c1ccc(S(=O)(=O)Nc2ccc(F)cc2)cc1)N1CCN(c2ccccn2)CC1	none
CCN(CC)CCNC(=O)c1cn(CC)c2ccc(S(=O)(=O)N3CCc4ccccc4C3)cc2c1=O	none
Cc1ncc(CSc2nc3ccccc3[nH]2)c(N)n1	none
CSc1nsc(SCC(=O)Nc2ccccc2)n1	none
Cc1c(N(C)S(=O)(=O)c2cc(C(=O)NCC3CCCO3)ccc2Cl)c(=O)n(-c2ccccc2)n1C (configuration not stated)	TRPC4 block -7
Cc1nn(-c2ccccc2)c(C)c1NC(=O)COC(=O)Cc1ccccc1F	none
CCn1c(Cc2cccn2C)nnc1SCC(=O)c1ccc(C)cc1	Platelet DG rel 58
CCCCc1ccc(-n2nnnc2SCC(=O)Nc2cc(OC)c([N+](=O)[O-])cc2C)cc1	none
CC(=O)N1c2ccc(S(=O)(=O)NCCC(=O)NCCc3ccc(C)cc3)cc2CC1C (configuration not stated)	none
O=C(COc1ncnc2ccccc12)Nc1ccccc1[N+](=O)[O-]	none
CC(=O)c1c(C)nn(CC(=O)NC2CCCN(Cc3ccc(CC(C)C)cc3)C2)c1C (configuration not stated)	TRPC4 agonist 111, Platelet DG rel 77
O=C(NCCc1cnc[nH]1)c1ccc(-c2ccccc2)cc1	TRPC4 agonist 106
CCOc1ccccc1N(CC)C(=O)c1nn(C)c2c1CSc1ccccc1-2	TRPC4 block -6
CCCN(CC(=O)Nc1ccccc1C)C(=O)c1ccc2ccccc2n1	none
COc1ccc(S(=O)(=O)N2CCN(C(=O)COc3ccc(C)c(C)c3)CC2)cc1OC	none
CC1(C)COCN1S(=O)(=O)c1ccc(C(=O)Nc2nnc(-c3ccc(Cl)s3)o2)cc1	TRPC4 agonist 111, TRPC4 block -5
CC1CN(C(=O)c2cc3cc(Br)ccc3[nH]2)CC(C)O1 (configuration not stated)	none
Clc1cc(Br)ccc1OCCCNCc1ccccc1	TRPC4 agonist 75
O=C(C[n+]1ccc(C(=O)NCc2ccccc2)cc1)c1ccc(OC(F)F)cc1	TRPC4 potent 10
COc1ccc(OCC(=O)Nc2nccs2)cc1	none
O=[N+]([O-])c1cc(Cl)ccc1N1CCCCC1	none
Nc1ccc(-c2nc3c(ccc4ccccc43)[nH]2)cc1	TRPC6 inhibitor -9.5
O=C(Nc1cccc(O)c1)c1noc2c1CCCCC2	Platelet DG rel 64
CN(Cc1cccc(F)c1)CC(O)COCc1ccccc1Cl (configuration not stated)	TRPC4 block -6
O=C(O)CCCCCCCCc1cn(CCc2c[nH]c3ccccc23)nn1	none
COc1ccc2sc(N(CCCN(C)C)C(=O)c3ccc(S(=O)(=O)N4CCCc5ccccc54)cc3)nc2c1	TRPC4 potent 18
Fc1ccc(CNC2CCN(Cc3ccccc3)CC2)cc1	none
CCN1CCN(c2cc(N3CCN(C(=O)c4ccco4)CC3)c3c4c(onc24)-c2ccccc2C3=O)CC1	TRPC6 inhibitor -5.9
O=C1CC(c2cccc(Cl)c2)CC(O)=C1C=NCCCO (configuration not stated)	none
CSc1nsc(NC(=O)Cc2ccccc2)n1	TRPC4 block -6
C1CCN(c2nc(N3CCCC3)nc(N3CCNCC3)n2)C1	Platelet DG rel inconclusive, TRPC4 potent 16
Cc1cc(C)n(CCNC(=O)c2ccco2)n1	none
